The source of these data is ChEMBL document CHEMBL3576854, “Northalrugosidine is a bisbenzyltetrahydroisoquinoline alkaloid from Thalictrum alpinum with in vivo antileishmanial activity” (J Nat Prod, 2015).

The test system of one data set is HT-29. The data set can be described thus: Cytotoxicity against human HT-29 cells assessed as inhibition of cell survival after 72 hrs by sulforhodamine B assay. As to conditions: HT-29, 72 h. It is filed as cell-based. In short, it runs like this:
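HT-29 cells, 9500 per well, exposed to a concentration series in triplicate for 72 h. Controls: 10% DMSO in water (negative) and paclitaxel in that carrier (positive).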
A general note: In SRB staining, fixed cells bind dye roughly in proportion to their protein.

Data set [1] concerns Leishmania donovani. Briefly: Antileishmanial activity against transgenic DsRed2 Leishmania donovani promastigotes strain LV82 assessed as parasite killing after 72 hrs by flow cytometry. It is filed as functional, organism-based. As to conditions: LV82, 72 h. A general note: Flow cytometry measures light scatter and fluorescence of single cells or particles in a stream.
Data set [2] deals with Leishmania donovani. The data set can be described thus: Antileishmanial activity against Leishmania donovani promastigotes stain LV82 infected in iv dosed BALB/c mouse assessed as parasite burden reduction in liver cells after 2 weeks of postinjection by Giemsa staining-light microscopy. It is filed as functional, organism-based. In outline:
(§1)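 BALB/c mice infected by tail vein with 10^7 L. donovani LV 82 amastigotes; treated iv two weeks post-infection (100 µL; 2.8, 5.6 or 11.1 mg/kg in 10% DMSO/PBS; vehicle negative control; sodium stibogluconate 70 mg/kg positive control). Sacrificed two weeks later; liver and spleen weighed, impression smears MeOH-fixed, Giemsa-stained, amastigotes counted per 1000 host nuclei by light microscopy; LDU = organ weight (g) × that count.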

In data set [3] the test system is Leishmania donovani. Briefly: Antileishmanial activity against Leishmania donovani […] stain LV82 infected in iv dosed BALB/c mouse assessed as parasite burden reduction in spleen cells after 2 weeks of postinjection by Giemsa staining-light microscopy. It is filed as functional, organism-based. In outline:
as §1

Data set [4] is described as follows: Selectivity index, ratio of IC50 for HT-29 cells to IC50 for transgenic DsRed2 Leishmania donovani promastigotes strain LV82. It is filed as toxicity, cell-based. To be noted: human; read-out: Ratio IC50. In short, it runs like this: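 Ratio of the HT-29 cytotoxicity IC50 (72 h, sulforhodamine B) to the IC50 against DsRed2 L. donovani LV 82 promastigotes (72 h at 23 °C, flow cytometry).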

Another data set relates to Mus musculus. Briefly: Toxicity in BALB/c mouse at 2.8 to 70 mg/kg, iv after 2 weeks. It is filed as organism-based. As to conditions: in vivo, 336 h, in the assay text read “2.8 to 11.1 mg/kg” for “2.8 to 70 mg/kg”. In outline: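 Infected BALB/c mice (about 18 g) watched for overt toxicity over two weeks after one 100 µL iv dose in 10% DMSO/PBS: vehicle, test doses 2.8, 5.6 or 11.1 mg/kg, or sodium stibogluconate 70 mg/kg.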

SMILES strings stand for the structures.

A word on the IC50: it is the midpoint of a concentration-inhibition curve.

Take `COc1ccc2cc1Oc1ccc(cc1)C[C@H]1c3cc(OC)c(OC)c(c3CCN1C)Oc1c(O)c(OC)cc3c1[C@H](C2)NCC3`: the IC50 in the data set with HT-29 came to 8.2 µM; in the data set on Leishmania donovani [1], 0.28 µM. For the same compound, the inhibition result with Leishmania donovani [2] and in the data set with Leishmania donovani [3] was “Dose-dependent effect” in each case. For the same compound, the selectivity ratio in data set [4] was determined as 29.3. Moreover, the Activity result in the data set with Mus musculus is recorded as “Non-toxic”.

As to `COc1ccc2cc1Oc1ccc(cc1)C[C@H]1c3cc(OC)c(OC)c(c3CCN1C)Oc1c(OC)c(OC)cc3c1[C@H](C2)N(C)CC3` [THALIDASINE], the IC50 in the data set on HT-29 stood at 5.5 µM; in the data set on Leishmania donovani [1] it was 10.1 µM. For the same compound, in data set [4], the selectivity ratio was found to be 0.5.

With `COc1ccc2cc1Oc1ccc(cc1)C[C@H]1c3cc(OC)c(OC)c(c3CCN1C)Oc1c(O)c(OC)cc3c1[C@H](C2)N(C)CC3` [THALRUGOSIDINE], the IC50 was found to be 3.6 µM with HT-29 and 1 µM in the data set with Leishmania donovani [1]. Besides, the selectivity ratio in data set [4] was found to be 3.6.
